# Source: PMC12531995 (RSC Advances, 2025)
# Marks after values point to notes of the source that are not given here.
# Assays:
# [1] = system: PTZ-induced seizures in mice; assay: Pentylenetetrazol; format: in vivo; conditions: Mus musculus, po, 24 h, read-out: 24 h mortality
# Procedure, shortened: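 Mice were randomised into ten groups of ten. Animals were dosed orally, with 0.5% carboxymethyl cellulose as the negative-control vehicle. Seizures were then induced by intraperitoneal pentylenetetrazol at a convulsive dose of 85 mg kg−1.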
# [2] = system: pilocarpine-induced seizures in mice; assay: Pilocarpine-induced seizure; format: in vivo
# Procedure, shortened: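 Male mice, n = 10 per group. Vehicle (0.5% CMC) or test compound (20 mg kg−1) given orally 30 min before pilocarpine (300 mg kg−1, i.p.) to induce status epilepticus. Valproic acid reference was 300 mg kg−1 orally, 30 min prior. Non-epileptic controls got vehicle only. Scored latency to forelimb clonus (stage 3), severity at 30, 60, 90 and 120 min, and 24 h survival. Mean ± SD.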
# [3] = system: carrageenan-induced paw edema in rats; conditions: cited from earlier work
SMILES,mortality at 20 mg/kg [1] [%],"24 h Survival ([2]; compounds 20 mg kg^−1, valproic acid 300 mg kg^−1 orally, mice n = 10) [%]","Onset (latency to forelimb clonus, stage 3) ([2]; mice n = 10, compounds 20 mg kg^−1 orally, valproic acid 300 mg kg^−1 orally, 30 minutes before pilocarpine 300 mg kg^−1 i.p., mean ± SD)","Reduction of final seizure severity ([2]; vs pilocarpine group, 120 min) [%]","Paw thickness difference, 1st hour ([3]; 1st hour post-carrageenan, oral, mean ± SD, n = 6) [mm]","Percentage of inhibition of paw thickness, 1st hour ([3]; 1st hour, vs carrageenan group) [%]","Paw thickness difference, 2nd hour ([3]; 2nd hour post-carrageenan, oral, mean ± SD, n = 6) [mm]","Percentage of inhibition of paw thickness, 2nd hour ([3]; 2nd hour, vs carrageenan group) [%]","Paw thickness difference, 3rd hour ([3]; 3rd hour post-carrageenan, oral, mean ± SD, n = 6) [mm]","Percentage of inhibition of paw thickness, 3rd hour ([3]; 3rd hour, vs carrageenan group) [%]","Paw thickness difference, 4th hour ([3]; 4th hour post-carrageenan, oral, mean ± SD, n = 6) [mm]","Percentage of inhibition of paw thickness, 4th hour ([3]; 4th hour, vs carrageenan group) [%]","Paw thickness difference, 5th hour ([3]; 5th hour post-carrageenan, oral, mean ± SD, n = 6) [mm]","Percentage of inhibition of paw thickness, 5th hour ([3]; 5th hour, vs carrageenan group) [%]",weight gain (paw) ([3]; 5 hour mark) [%],"Paw weight increase ([3]; right vs left paw, mean ± SD, n = 6)"
"CCCC(CCC)C(=O)O [Valproic acid (VI), valproic acid]",30,60,10.65 ± 0.52^a mins,60,,,,,,,,,,,,
Cc1ccc(-c2cc(C(F)(F)F)nn2-c2ccc(S(N)(=O)=O)cc2)cc1 [Celecoxib],,,,,1.4 ± 0.38,29.31,2.36 ± 0.51,28.34,2.83 ± 0.43,33,3.01 ± 0.57,40.39,3.10 ± 0.23,41.65,68.15,29.95 ± 2.20^ab %
